Active and inactive are the calls of the source. No cut-off for these calls is given here.
Tests used:
Cortical neurone [1] = assay: Inhibition of beta-amyloid (1-42)-induced toxicity in embryonic rat brain primary cortical neurons after 48 hrs; assay type: functional, tissue-based
Procedure, shortened: (§1)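 Primary cortical neurons pretreated with compound at a series of concentrations, then challenged with Aβ25–35 (10 µM), or Aβ1–42 in fewer cultures. Neurons labelled with calcein-AM (live) and propidium iodide (dead) and counted in several fields by fluorescence microscopy. EC50 taken from percentage survival.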

Cerebral cortex neuron [2] = assay: Increase in Hsp70 level in rat primary cortical neurons at 1 nM after 48 hrs relative to control; assay type: functional, cell-based
Procedure, shortened: (§2)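 Primary cortical neurons incubated 48 h with compound, concentrations from 1 nM to 10 µM. Hsp70 levels measured against DMSO controls.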

Cortical neurone [3] = assay: Inhibition of beta-amyloid (25-35)-induced toxicity in embryonic rat brain primary cortical neurons after 48 hrs; assay type: functional, tissue-based; procedure, shortened: as §1
SK-BR-3 [4] = assay: Antiproliferative activity against SKBR3 cells upto 100 uM; assay type: functional, cell-based; details: Homo sapiens
Procedure, shortened: (§3)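 MCF-7 and SkBr3 cells incubated with compound over a range of concentrations up to 100 µM. Viable cells quantitated by MTS/PMS assay. Triplicate wells per experiment, three independent experiments; IC50 from dose–response, values as means ± SE.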

MCF7 [5] = assay: Antiproliferative activity against MCF7 cells upto 100 uM; assay type: functional, cell-based; details: Homo sapiens; procedure, shortened: as §3
Cerebral cortex neuron [6] = assay: Increase in Hsp70 level in rat primary cortical neurons at 0.2 uM after 48 hrs; assay type: functional, cell-based; procedure, shortened: as §2
LNCaP [7] = assay: Induction of Hsp90 protein in LNCap cells expressing mutated androgen receptor at 10 nM; assay type: functional, cell-based; details: Homo sapiens
Procedure, shortened: (§4)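 LNCaP prostate cancer cells, which carry a mutated androgen receptor, exposed to compound from 10 nM upward. Hsp90 induction and loss of client proteins AR and AKT assessed.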

BMEC = assay: Permeability across BMECs; assay type: ADME, cell-based, Bos taurus; details: cattle, TDE = time-dependent effect
Procedure, shortened: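 Primary bovine BMEC monolayers mounted in a side-by-side diffusion chamber. Compound in the receiving chamber sampled over time, up to 90 min.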

LNCaP [8] = assay: Degradation of Hsp90 client protein androgen receptor in LNCap cells upto 1 uM; assay type: functional, cell-based; details: Homo sapiens; procedure, shortened: as §4
[9] = Cytotoxicity against rat neuronal cells at 10 uM after 72 hrs; assay type: cell-based; details: neuron
Procedure, shortened: (§5)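 Neuronal cultures given compound alone (10 µM) or DMSO vehicle. Viability read at 24 h and after 72 h. Percentage surviving neurons taken from three separate experiments, mean ± SE.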

LNCaP [10] = assay: Degradation of Hsp90 client protein AKT in LNCap cells upto 1 uM; assay type: functional, cell-based; details: Homo sapiens; procedure, shortened: as §4
SK-BR-3 [11] = assay: Antiproliferative activity against SKBR3 cells; assay type: functional, cell-based; details: Homo sapiens; procedure, shortened: as §3
MCF7 [12] = assay: Antiproliferative activity against MCF7 cells; assay type: functional, cell-based; details: Homo sapiens; procedure, shortened: as §3
[13] = Cytotoxicity against rat neuronal cells at 10 uM after 24 hrs; assay type: cell-based; details: neuron; procedure, shortened: as §5

Activity (BMEC)	Compound	Activity (Cortical neurone [1])	Activity (Cerebral cortex neuron [2])	Activity (Cortical neurone [3])	Activity (SK-BR-3 [4])	Activity (MCF7 [5])	Activity (Cerebral cortex neuron [6])	Activity (LNCaP [7])	Activity (LNCaP [8])	Activity [9]	Activity (LNCaP [10])	Activity (SK-BR-3 [11])	Activity (MCF7 [12])	Activity [13]
tde	CO[C@H]1[C@H](O)[C@@H](O)[C@H](Oc2ccc3cc(NC(C)=O)c(=O)oc3c2)OC1(C)C	Active	Active	Active	inactive	inactive	Active	Active	inactive	Not Active	inactive	–	–	–
–	COC1=C2C[C@@H](C)C[C@H](OC)[C@H](O)[C@@H](C)/C=C(\C)[C@H](OC(N)=O)[C@@H](OC)/C=C\C=C(/C)C(=O)NC(=CC1=O)C2=O [GELDANAMYCIN]	–	–	–	–	–	–	–	–	–	–	Dose-dependent effect	Dose-dependent effect	Active

From ChEMBL document CHEMBL1148860, “A non-toxic Hsp90 inhibitor protects neurons from Abeta-induced toxicity” (Bioorg Med Chem Lett, 2007)
